Results published in ChEMBL document CHEMBL1122756, “Synthesis of (E)-5-(3,3,3-trifluoro-1-propenyl)-2'-deoxyuridine and related analogues: potent and unusually selective antiviral activity of (E)-5-(3,3,3-trifluoro-1-propenyl)-2'-deoxyuridine against herpes simplex virus type 1” (1984).
In brackets after ≈: the same amount, converted by molar mass.

Key:
[1] = system: Human alphaherpesvirus 1; assay: Compound was evaluated for antiviral activity against HSV-1(TK-, strain B2006); format: functional
Method in brief: (§1)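 Herpes stocks grown in primary rabbit kidney (PRK) cells. Confluent PRK cultures were inoculated at 0.03 pfu/cell, and the compound's effect on virus multiplication was measured. The readout is ID99, the concentration that cuts viral yield by 99%.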

[2] = system: Human alphaherpesvirus 1; assay: Compound was evaluated for antiviral activity against HSV-1(strain KOS); format: functional; method in brief: as §1
[3] = system: Human alphaherpesvirus 2; assay: Compound was evaluated for antiviral activity against HSV-2(strain G); format: functional; method in brief: as §1
[4] = species on record: Oryctolagus cuniculus; assay: Concentration of compound required to inhibit [methyl-3H]dThd incorporation into host cell DNA by 50% in primary rabbit kidney cell cultures; format: functional; conditions: read-out: ID50 (the source's name)
Method in brief: (§2)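 Uptake of radiolabel into DNA was measured in PRK cultures. Input per 10^5 cells was 6 pmol (0.25 µCi) of [1',2'-3H]dUrd for the dUrd line, or 10 pmol (0.38 µCi) of [methyl-3H]dThd for the dThd line. The value is the concentration giving 50% inhibition of incorporation.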

[5] = species on record: Oryctolagus cuniculus; assay: Concentration of compound required to inhibit [1',2'-3H]dUrd incorporation into host cell DNA by 50% in primary rabbit kidney cell cultures; format: functional; conditions: read-out: ID50 (the source's name); method in brief: as §2
[6] = system: Vaccinia virus; assay: Compound was evaluated for antiviral activity against vaccinia; format: functional, Orthopoxvirus vaccinia
[7] = system: Vaccinia virus; assay: Compound was evaluated for its antiviral activity against vaccinia; format: functional, Orthopoxvirus vaccinia

## O=c1[nH]c(=O)n([C@H]2C[C@H](O)[C@@H](CO)O2)cc1/C=C/C(F)(F)F
[1]
  ID99: >100 µg/mL
[2]
  ID99: 0.03 µg/mL
[3]
  ID99: 100 µg/mL
[4]
  IC50: 300 µg/mL (≈ 931 µM)
[5]
  IC50: 150 µg/mL (≈ 465 µM)
[6]
  ID99: >100 µg/mL

## C/C=C/c1cn([C@H]2C[C@H](O)[C@@H](CO)O2)c(=O)[nH]c1=O
[1]
  ID99: >100 µg/mL
[2]
  ID99: 0.15 µg/mL
[3]
  ID99: 18 µg/mL
[4]
  IC50: 25 µg/mL (≈ 93.2 µM)
[5]
  IC50: 40 µg/mL (≈ 149 µM)
[6]
  ID99: >100 µg/mL

## O=c1[nH]c(=O)n([C@H]2C[C@H](O)[C@@H](CO)O2)cc1/C=C/Br [BRIVUDINE]
[1]
  ID99: >100 µg/mL
[2]
  ID99: 0.008 µg/mL
[3]
  ID99: 3 µg/mL
[4]
  IC50: 70 µg/mL (≈ 210 µM)
[5]
  IC50: 20 µg/mL (≈ 60 µM)
[7]
  ID99: 22 µg/mL

## O=c1[nH]c(=O)n([C@H]2C[C@H](O)[C@@H](CO)O2)cc1I [IDOXURIDINE]
[1]
  ID99: >100 µg/mL
[2]
  ID99: 0.1 µg/mL
[3]
  ID99: 0.8 µg/mL
[4]
  IC50: 1 µg/mL (≈ 2.82 µM)
[5]
  IC50: 0.25 µg/mL (≈ 0.706 µM)
[6]
  ID99: 0.25 µg/mL

## O=c1[nH]c(=O)n([C@H]2C[C@H](O)[C@@H](CO)O2)cc1C(F)(F)F [TRIFLURIDINE]
[1]
  ID99: 0.4 µg/mL
[2]
  ID99: 0.7 µg/mL
[3]
  ID99: 1.2 µg/mL
[4]
  IC50: 20 µg/mL (≈ 67.5 µM)
[5]
  IC50: 0.01 µg/mL (≈ 0.0338 µM)
[6]
  ID99: 0.12 µg/mL
